Screening data as filed in PubChem.
Only some compounds are listed: those with a hit (about 3.2% of all), similar ones and a draw of the others.
Apaf-1 inh – inhibitors of human Apaf-1 apoptosome | inhibition, % at 20 µM | O14727 | reconstituted apoptosome caspase-3 activity, DEVD-Rh110 fluorescence | 0.71% of 330,000 active | AID 489030; active = inhibition of at least 40% at 20 µM;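 note: plate controls were DMSO wells for no effect and DEVD-CHO caspase inhibitor wells for full effect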
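Assay system – apoptosome proteins · Medium – Hepes buffer, pH 7.5 · Also added – cytochrome c with DEVD-Rh110 · Timing – 30 min compound preincubation, 50 min activation, room temperature · Detection – Rh110 fluorescence, excitation 480 nm, emission 540 nm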
UBC13 polyUb – human UBC13 polyubiquitination inhibition | P61088 | UBC13 polyubiquitin chain formation, TR-FRET | inhibition, % at 20 µM | 0.47% of 330,000 active; in the data active = inhibition above about 45%, passing the limit was not always enough
MEKK2wt PB1 HTS – raises or lowers MEK5 binding to wildtype human MEKK2 PB1 domain. 1.1% of 290,000 active. bead flow cytometry, Alexa488-MEK5 binding to MEKK2 WT; actives lie on both sides. AID 1531. binding response (% of control), % at 10 µM. Q9Y2U5; in the data active = binding response below about 67% or above about 130%
MEKK3 PB1 HTS – MEKK3-MEK5 PB1 interaction, increase or decrease. 1.4% of 290,000 active. AID 1529. Q99759. binding response (% of control), % at 10 µM. bead-based flow cytometry, Alexa488-MEK5 binding to MEKK3; actives lie on both sides; 0 = blocked by unlabeled MEK5, 100 = vehicle;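 active = binding response more than 3 SD above or below the average of its plate-row segment, actives on both sides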;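 note: Alexa488 bead fluorescence after subtracting the streptavidin-only scavenger bead signal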
MEKK2mut PB1 HTS – signal of MEK5 binding to mutant human MEKK2 PB1 domain. bead flow cytometry, Alexa488-MEK5 binding to MEKK2 mutant. percent response, % at 10 µM. 0.35% of 290,000 active. AID 1530; in the data active = percent response above about 24%, passing the limit was not always enough
DSG3 Ab inh – human desmoglein-3 autoantibody binding inhibition; P32926; DSG3-coupled beads, scFv-anti-DSG3-GFP binding, flow cytometry; hits give low values; binding (percent of control), % at 10 µM; 0.48% of 310,000 active;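 active = binding more than 3 SD below its plate's average and above zero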;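 note: hits lower antibody fragment binding to DSG3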
Target sequence (P32926 whole entry, looked up, the tested form may be a part): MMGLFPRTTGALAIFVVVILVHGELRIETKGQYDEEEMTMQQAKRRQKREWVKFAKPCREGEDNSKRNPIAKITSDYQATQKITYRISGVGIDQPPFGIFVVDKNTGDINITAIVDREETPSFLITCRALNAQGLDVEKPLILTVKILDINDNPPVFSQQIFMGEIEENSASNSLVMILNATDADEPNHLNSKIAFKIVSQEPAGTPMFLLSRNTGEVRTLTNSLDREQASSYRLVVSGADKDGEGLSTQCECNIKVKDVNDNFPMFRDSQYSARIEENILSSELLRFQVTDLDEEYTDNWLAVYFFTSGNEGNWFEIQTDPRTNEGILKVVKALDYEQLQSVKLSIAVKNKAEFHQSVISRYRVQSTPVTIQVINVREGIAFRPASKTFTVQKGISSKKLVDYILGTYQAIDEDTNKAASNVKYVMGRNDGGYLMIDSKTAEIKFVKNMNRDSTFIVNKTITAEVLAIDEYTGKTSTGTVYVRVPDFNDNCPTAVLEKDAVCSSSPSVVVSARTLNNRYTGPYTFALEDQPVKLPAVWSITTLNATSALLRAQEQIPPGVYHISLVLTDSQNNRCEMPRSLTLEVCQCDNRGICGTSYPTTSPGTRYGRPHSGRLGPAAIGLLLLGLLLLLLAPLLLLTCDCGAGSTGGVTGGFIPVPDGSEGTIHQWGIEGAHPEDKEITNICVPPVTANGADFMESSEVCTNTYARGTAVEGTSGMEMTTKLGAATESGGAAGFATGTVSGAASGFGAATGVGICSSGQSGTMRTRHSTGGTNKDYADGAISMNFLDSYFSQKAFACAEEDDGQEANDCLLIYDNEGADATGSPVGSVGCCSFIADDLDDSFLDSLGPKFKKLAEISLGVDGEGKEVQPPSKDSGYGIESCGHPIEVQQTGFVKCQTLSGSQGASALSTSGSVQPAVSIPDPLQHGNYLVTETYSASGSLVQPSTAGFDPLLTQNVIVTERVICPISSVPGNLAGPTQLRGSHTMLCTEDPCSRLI
* marks the source's active call; other numbers are inactive results; [ ] = dose if it differs, or a comment.

For Cc1c(O)cc2c(c1O)C(=O)CC(c1ccc(O)cc1)O2 (stereo not drawn) the results were Apaf-1 inh -31, UBC13 polyUb -7, MEKK2wt PB1 HTS 86, MEKK3 PB1 HTS 99, MEKK2mut PB1 HTS -9 and DSG3 Ab inh 77*.
For COc1cc(/C=C/CNC[C@H]2O[C@@H](n3cc(C)c(=O)[nH]c3=O)C[C@@H]2O)ccc1O the results were DSG3 Ab inh 110.
For CCNc1ncnc2c1cnn2C1CCCO1 (stereo not drawn) the results were DSG3 Ab inh 95.
`CC(OC(=O)C1=Cc2ccccc2OC1)C(=O)NCC1CCCO1` (stereo not drawn) gave DSG3 Ab inh 92.
`CCC(CC)C1=NN2C(=N)/C(=C\c3cc(C)n(-c4cccc(C)c4)c3C)C(=O)N=C2S1` gave Apaf-1 inh 24, UBC13 polyUb -10, MEKK2wt PB1 HTS 93, MEKK3 PB1 HTS 101, MEKK2mut PB1 HTS -1 and DSG3 Ab inh 72*.
`CCCCCCN(C(=O)CCCCCN1C(=O)NC(c2ccc(-c3ccccc3)cc2)C(C(=O)OCc2ccccc2)=C1C)C(C(=O)NCCCC)c1cccc(C(=O)OC)c1` (stereo not drawn) gave Apaf-1 inh 79*, UBC13 polyUb -28, MEKK2wt PB1 HTS 104, MEKK3 PB1 HTS 101 and MEKK2mut PB1 HTS 3.
COC(=O)c1sc(-c2ccc(C(C)(C)C)cc2)cc1NC(=O)c1ccccc1C(=O)O was read as Apaf-1 inh 29, UBC13 polyUb -42, MEKK2wt PB1 HTS 95, MEKK3 PB1 HTS 96 and MEKK2mut PB1 HTS -8.
Cc1cnc(C(=O)N2CCN(S(=O)(=O)c3cc(C(F)(F)F)cc(C(F)(F)F)c3)CC2)cn1 was read as DSG3 Ab inh -17*.
For Cc1nc(N(C)C)c2sc(=S)n(Cc3ccccc3)c2n1 the results were Apaf-1 inh 11, UBC13 polyUb -6, MEKK2wt PB1 HTS 109, MEKK3 PB1 HTS 107, MEKK2mut PB1 HTS 12 and DSG3 Ab inh 102.
`Cc1nnc(NC(=O)CSc2cn(Cc3ccccc3)c3ccccc23)s1` gave Apaf-1 inh 7, UBC13 polyUb 8, MEKK2wt PB1 HTS 108, MEKK3 PB1 HTS 110, MEKK2mut PB1 HTS 10 and DSG3 Ab inh -20*.
`CCCc1cc(=O)[nH]c(SC(C)C(=O)N2c3ccccc3CC2C)n1` (stereo not drawn) gave Apaf-1 inh 4 and UBC13 polyUb -14.
`Cc1nc(C)c(C(=O)N2CCCC(C(=O)c3cc(F)ccc3F)C2)s1` (stereo not drawn) gave Apaf-1 inh -6, UBC13 polyUb -4, MEKK2wt PB1 HTS 109, MEKK3 PB1 HTS 101 and MEKK2mut PB1 HTS 5.
Cc1cc(C)nc(SCc2cc(=O)c(OC(=O)c3ccco3)co2)n1 was read as Apaf-1 inh -1, UBC13 polyUb -3, MEKK2wt PB1 HTS 101, MEKK3 PB1 HTS 113, MEKK2mut PB1 HTS -1 and DSG3 Ab inh 98.
For COc1ccc(NC(=S)Nc2cccc3ccccc23)cc1OC the results were Apaf-1 inh 83*, UBC13 polyUb -42, MEKK2wt PB1 HTS 105, MEKK3 PB1 HTS 100, MEKK2mut PB1 HTS 4 and DSG3 Ab inh 100.
For CC(C)c1ccc(OC(=O)c2cccc(S(=O)(=O)N3CCN(C)CC3)c2)cc1 the results were Apaf-1 inh 23, UBC13 polyUb 8, MEKK2wt PB1 HTS 100, MEKK3 PB1 HTS 101, MEKK2mut PB1 HTS 5 and DSG3 Ab inh 105.
For CCN(CC)CCN(C(=O)/C=C/c1cccs1)c1nc2ccc(Cl)cc2s1 the results were Apaf-1 inh 22, UBC13 polyUb 17, MEKK2wt PB1 HTS 156*, MEKK3 PB1 HTS 103, MEKK2mut PB1 HTS 13 and DSG3 Ab inh 110.
Screening O=C(/C=C/c1ccc(Br)o1)OCc1nc2ccsc2c(=O)[nH]1 returned Apaf-1 inh 26, UBC13 polyUb -2 and DSG3 Ab inh 50*.
Screening O=C(CSc1ccc([N+](=O)[O-])cc1)NNC(=O)c1ccccc1F returned Apaf-1 inh 1, UBC13 polyUb -2, MEKK2wt PB1 HTS 108, MEKK3 PB1 HTS 104, MEKK2mut PB1 HTS 8 and DSG3 Ab inh 109.
For CCOC(=O)c1c(C)nc(C)c2c(=O)oc3ccccc3c12 the results were Apaf-1 inh 17, UBC13 polyUb -11, MEKK2wt PB1 HTS 81, MEKK3 PB1 HTS 83, MEKK2mut PB1 HTS -16 and DSG3 Ab inh 95*.
For CCC(CC)C(=O)N(c1ccc(F)cc1)C1C=CS(=O)(=O)C1 (stereo not drawn) the results were Apaf-1 inh -3, UBC13 polyUb 2, MEKK2wt PB1 HTS 102, MEKK3 PB1 HTS 101, MEKK2mut PB1 HTS 3 and DSG3 Ab inh 83*.
COc1ccc2sc(-c3ccccc3OC)c(-c3ccc(OCCN4CCOCC4)cc3)c2c1 was read as Apaf-1 inh 28 and DSG3 Ab inh 101.
O=C(CCN1C(=O)/C(=C/c2ccc(F)cc2)SC1=S)NNC(=O)c1cccnc1 was read as Apaf-1 inh 1, UBC13 polyUb -12, MEKK2wt PB1 HTS 111, MEKK3 PB1 HTS 107, MEKK2mut PB1 HTS 13 and DSG3 Ab inh 88*.
For O=C(NCc1ccncc1)/C(=N/O)c1ccccc1 the results were Apaf-1 inh -4, UBC13 polyUb -5, MEKK2wt PB1 HTS 104, MEKK3 PB1 HTS 109, MEKK2mut PB1 HTS 10 and DSG3 Ab inh 75*.
For Cc1noc(/C=C/c2cccnc2)c1[N+](=O)[O-] the results were Apaf-1 inh 7, UBC13 polyUb 0, MEKK2wt PB1 HTS 106, MEKK3 PB1 HTS 105, MEKK2mut PB1 HTS 9 and DSG3 Ab inh 90.
CCOC(=O)CCC1(C(=O)OC)C(=O)CCCCCC=C1C(=O)OC (stereo not drawn) was read as DSG3 Ab inh 104.
`COC[C@H](NS(=O)(=O)c1ccc(Br)cc1F)[C@@H](O)c1ccccc1` gave DSG3 Ab inh 106.
Cc1ccc(C)c(NC(=S)Nc2cccnc2)c1 was read as Apaf-1 inh 4, UBC13 polyUb -2, MEKK2wt PB1 HTS 89, MEKK3 PB1 HTS 102, MEKK2mut PB1 HTS -10 and DSG3 Ab inh 110.
Screening COc1ccccc1CN1CCNC(=O)C1CC(=O)N(C)C1CCOCC1 (stereo not drawn) returned DSG3 Ab inh 105.
For O=C1Nc2ccccc2OCc2c1cccc2[N+](=O)[O-] the results were Apaf-1 inh -12, UBC13 polyUb -1, MEKK2wt PB1 HTS 92, MEKK3 PB1 HTS 98, MEKK2mut PB1 HTS -8 and DSG3 Ab inh 108.
